Data: ChEMBL document CHEMBL5033992, “Discovery and Synthesis of a Pyrimidine-Based Aurora Kinase Inhibitor to Reduce Levels of MYC Oncoproteins” (J Med Chem, 2021)
Calls of active or inactive are those of the source. The calls are words filed in the database; no cut-off is given here.

Key:
NCI-H82 [1] = assay: Growth inhibition of human NCI-H82 cells assessed as reduction in cell viability after 72 hrs by PrestoBlue Cell Viability assay; format: functional, cell-based; conditions: NCI-H82, 72 h
Procedure, shortened: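 Cells seeded at 5000–10,000 per well, grown 24 h in RPMI1640 with 10% FBS and antibiotics, then exposed to compound at 0–10 μM for 72 h. Viability read by PrestoBlue fluorescence. IC50 from triplicate eight-point titration.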

SK-N-BE(2) [2] = assay: Growth inhibition of human SKNBE2 cells assessed as reduction in cell viability after 24 hrs by PrestoBlue Cell Viability assay; conditions: SKNBE2, 24 h
[3] = Effect on cMYC protein expression level in human NCI-H82 cells assessed as fold change at 1 uM incubated for 24 hrs by Western blot analysis relative to control; format: functional
Procedure, shortened: (§1)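 Cells treated with compound at various concentrations for 24 h, then washed in PBS, lysed in Laemmli buffer and boiled 10 min. Lysates run on SDS-PAGE, transferred to PVDF and probed with antibodies, then AP- or HRP-conjugated secondaries with chemiluminescent detection. Loading control β-actin. NCI-H82 grown in RPMI1640 and SK-N-BE(2) in MEM, each with 10% FBS. Relative levels quantified from triplicate experiments.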

[4] = Effect on MYCN protein expression level in human SKNBE2 cells assessed as fold change at 1 uM incubated for 24 hrs by Western blot analysis relative to control; format: functional, SK-N-BE(2); procedure, shortened: as §1
[5] = Half life in ICR mouse at 2 mg/kg, iv measured up to 24 hrs by LC-MS/MS analysis; format: ADME, organism-based; conditions: in vivo
[6] = Volume of distribution at steady state in ICR mouse at 2 mg/kg, iv measured up to 24 hrs by LC-MS/MS analysis; format: ADME, organism-based; conditions: in vivo, read-out: Vdss
[7] = AUC (0 to inf) in ICR mouse at 2 mg/kg, iv measured up to 24 hrs by LC-MS/MS analysis; format: ADME, organism-based; parameters: route intravenous, dose 2 mg/kg, time <=24; conditions: in vivo; for AUC(0-inf): ICR
[8] = Half life in ICR mouse at 10 mg/kg, po measured up to 24 hrs by LC-MS/MS analysis; format: ADME, organism-based; conditions: in vivo
[9] = Cmax in ICR mouse at 10 mg/kg, po measured up to 24 hrs by LC-MS/MS analysis; format: ADME, organism-based; parameters: route oral, dose 10 mg/kg, time <=24; conditions: in vivo
[10] = Tmax in ICR mouse at 10 mg/kg, po measured up to 24 hrs by LC-MS/MS analysis; format: ADME, organism-based; conditions: in vivo
[11] = AUC (0 to inf) in ICR mouse at 10 mg/kg, po measured up to 24 hrs by LC-MS/MS analysis; format: ADME, organism-based; parameters: route oral, dose 10 mg/kg, time <=24; conditions: in vivo
[12] = Clearance in ICR mouse at 2 mg/kg, iv measured up to 24 hrs by LC-MS/MS analysis; format: ADME, organism-based; conditions: in vivo
[13] = Oral bioavailability in ICR mouse at 10 mg/kg measured up to 24 hrs by LC-MS/MS analysis; format: ADME, organism-based; conditions: in vivo
NCI-H446 [14] = assay: Anti-tumor activity against human NCI-H446 cells xenografted in athymic nu/nu nude mouse assessed as reduction in tumor volume at 50 to 100 mg/kg, po administered at 5 on-2-off for 2 to 4 weeks; format: functional, organism-based; conditions: dose 50-100 mg/kg, time 2-4 weeks
Procedure, shortened: (§2)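 Male athymic nu/nu mice, 6 weeks old, inoculated subcutaneously with 1 × 10⁶ NCI-H446 cells in saline with 50% Matrigel. Dosing IV or oral, vehicle 5% dimethylacetamide/95% PEG400, on a 5-on-2-off schedule for 2–4 weeks once tumors reached ≥200 mm³. Caliper volume = length × width²/2; tumors and body weight measured at least twice weekly. ANOVA with Student–Newman–Keuls, P < 0.05.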

[15] = Toxicity in athymic nu/nu nude mouse xenografted with NCI-H446 cells assessed as reduction in body weight at 50 to 100 mg/kg, po administered at 5 on-2-off for 2 to 4 weeks relative to control; format: organism-based; parameters: scale not given: the % may be the effect or the level left; conditions: in vivo, dose lower 50 mg/kg, time lower 2 weeks, dose upper 100 mg/kg, time upper 4 weeks; procedure, shortened: as §2
[16] = biological target: T1, Aurora kinase A (Homo sapiens) (UniProt O14965); assay: Inhibition of recombinant GST-tagged N-terminal truncated human Aurora A (123 to 401 residues) expressed in Sf9 insect cell using tetra-LRRASLG peptide as substrate at 100 nM incubated for 120 mins by Kinase-Glo plus luminescent kinase assay relative to control
T1 sequence (whole entry): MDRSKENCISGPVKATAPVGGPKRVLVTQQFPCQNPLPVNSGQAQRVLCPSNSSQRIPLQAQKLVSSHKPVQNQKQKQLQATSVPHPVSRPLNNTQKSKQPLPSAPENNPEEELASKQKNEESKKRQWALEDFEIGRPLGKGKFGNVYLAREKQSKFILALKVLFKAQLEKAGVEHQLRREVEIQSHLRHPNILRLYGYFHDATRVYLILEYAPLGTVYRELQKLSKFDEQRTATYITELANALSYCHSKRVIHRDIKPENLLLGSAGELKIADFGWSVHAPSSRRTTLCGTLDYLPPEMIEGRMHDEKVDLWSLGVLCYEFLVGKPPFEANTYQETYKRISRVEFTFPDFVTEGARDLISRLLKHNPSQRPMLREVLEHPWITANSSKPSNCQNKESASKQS

NCI-H82 [17] = assay: Induction of cell cycle arrest in human NCI-H82 cells at 1 uM after 24 hrs by Propidium iodide staining based flow cytometric analysis; format: functional
[18] = biological target: Aurora kinase B (Homo sapiens) (UniProt Q96GD4); assay: Inhibition of Aurora B phosphorylation in human NCI-H82 cells assessed as reduction in phosphorylation at Thr 232 residue at 50 to 1000 nM after 24 hrs by Western blot analysis; format: cell-based; conditions: dose 50-1000 nM; procedure, shortened: as §1
Chain of Aurora kinase B (Homo sapiens) (Q96GD4 whole entry): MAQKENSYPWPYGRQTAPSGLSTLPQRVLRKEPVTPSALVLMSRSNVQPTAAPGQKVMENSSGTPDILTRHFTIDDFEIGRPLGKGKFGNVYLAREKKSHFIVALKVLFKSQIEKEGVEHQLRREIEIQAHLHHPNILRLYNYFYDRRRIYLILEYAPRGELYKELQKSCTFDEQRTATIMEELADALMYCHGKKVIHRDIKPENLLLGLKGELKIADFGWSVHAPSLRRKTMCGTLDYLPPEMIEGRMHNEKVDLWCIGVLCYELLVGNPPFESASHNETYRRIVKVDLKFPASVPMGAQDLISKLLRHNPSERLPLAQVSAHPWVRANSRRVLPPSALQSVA

NCI-H82 [19] = assay: Inhibition of Histone H3 phosphorylation in human NCI-H82 cells assessed as reduction in phosphorylation at Ser 10 residue at 50 to 1000 nM after 24 hrs by Western blot analysis; format: cell-based; conditions: dose 50-1000 nM; procedure, shortened: as §1
[20] = biological target: Aurora kinase B (Homo sapiens) (UniProt Q96GD4); assay: Inhibition of Aurora B phosphorylation in human SKNBE2 cells assessed as reduction in phosphorylation at Thr 232 residue at 50 to 1000 nM after 24 hrs by Western blot analysis; format: cell-based; conditions: dose 50-1000 nM; procedure, shortened: as §1
SKNBE2 = assay: Inhibition of Histone H3 phosphorylation in human SKNBE2cells assessed as reduction in phosphorylation at Ser 10 residue at 50 to 1000 nM after 24 hrs by Western blot analysis; conditions: dose 50-1000 nM; procedure, shortened: as §1
NCI-H82 [21] = assay: Down regulation of Cyclin B1 expression in human NCI-H82 cells at 50 to 1000 nM after 24 hrs by Western blot analysis; format: functional, cell-based; conditions: dose 50-1000 nM; procedure, shortened: as §1
SK-N-BE(2) [22] = assay: Down regulation of Cyclin B1 expression in human SKNBE2 cells at 50 to 1000 nM after 24 hrs by Western blot analysis; format: functional, cell-based; conditions: dose 50-1000 nM; procedure, shortened: as §1
NCI-H446 [23] = assay: Induction of apoptosis in human NCI-H446 cells xenografted in athymic nu/nu nude mouse assessed as increase in cleaved PARP1 protein expression level at 100 mg/kg, po measured up to 24 hrs by Western blot analysis; conditions: time hrs <=24
[24] = Inhibition of Histone H3 phosphorylation in human NCI-H446 cells xenografted in assessed as reduction in phosphorylation at Ser 10 residue at 100 mg/kg, po measured upto 8 hrs by western blot analysis relative to control

`CCN1CCN(C(=O)Cc2ccc(Nc3ncc(F)c(Nc4ccc(C(=O)Nc5ccccc5Cl)cc4)n3)cc2)CC1` showed an IC50 (NCI-H82 [1]) of 1 nM and an IC50 (SK-N-BE(2) [2]) of 1 nM.

In the case of `CCN1CCN(c2cc(Nc3cc(C)[nH]n3)nc(N[C@H]3CCN(C(=O)c4ccccc4)C3)n2)CC1`, the “fold change (FC)” value [3] is reported as 0.93 and the “fold change (FC)” value [4] is reported as 0.919.

With `Cc1cc(Nc2cc(N3CC[C@H](N(C)C)C3)nc(N[C@H]3CCN(C(=O)c4cccc(Cl)c4F)C3)n2)n[nH]1` the “fold change (FC)” value [3] was 0.996 and the “fold change (FC)” value [4] was 0.809.

`CCC(=O)n1nc(Nc2cc(N3CCN(CC)CC3)nc(N[C@H]3CCN(C(=O)c4ccc(Cl)cc4F)C3)n2)cc1C` showed a half-life [5] of 1 h, a Vd [6] of 0.9 L/kg and an AUC ([7]; 24 h) of 351 ng·h/mL. The half-life [8] was 1.9 h, the Cmax [9] was 114 ng/mL and the Tmax [10] was 0.4 h. It also gave an AUC(0-inf) [11] of 243 ng·h/mL.

In the case of `Cc1cc(Nc2cc(N3CCN(C)CC3)nc(N[C@H]3CCN(C(=O)c4cccc(Cl)c4F)C3)n2)n[nH]1`, the “fold change (FC)” value [3] is reported as 0.843 and the “fold change (FC)” value [4] is reported as 0.815.

For `CCN1CCN(c2cc(Nc3cc(C)[nH]n3)nc(N[C@H]3CCN(C(=O)c4cccc(Cl)c4F)C3)n2)CC1`, the “fold change (FC)” value [4] was 0.741.

With `CCOC(=O)n1nc(C)cc1Nc1cc(N2CCN(CC)CC2)nc(N[C@H]2CCN(C(=O)c3ccc(Cl)cc3F)C2)n1` the half-life [5] was 5.8 h, the clearance [12] was 20 mL/min/kg and the Vd [6] was 2.8 L/kg. It also gave an AUC(0-inf) [7] of 1480 ng·h/mL, a half-life [8] of 2.7 h and a Cmax [9] of 1090 ng/mL. For the same compound, the Tmax [10] was 0.3 h, the AUC(0-inf) [11] was 4050 ng·h/mL and the bioavailability [13] was 54.5%. The Activity (NCI-H446 [14]) was “Dose-Dependent Effect” and the Activity [15] was < 5%.

In the case of `CCN1CCN(c2cc(Nc3cc(C)[nH]n3)nc(N[C@H]3CCN(S(=O)(=O)c4ccc(Cl)cc4F)C3)n2)CC1`, the inhibition [16] is reported as < 50%.

In the case of `CCN1CCN(c2cc(Nc3cc(C)[nH]n3)nc(N[C@H]3CCN(C(=O)c4cc(F)c(Cl)c(F)c4)C3)n2)CC1`, the inhibition [16] is reported as < 50%.

In the case of `Cc1cc(Nc2cc(N(C)CCN(C)C)nc(N[C@H]3CCN(C(=O)c4cccc(Cl)c4F)C3)n2)n[nH]1`, the “fold change (FC)” value [3] is reported as 0.911 and the “fold change (FC)” value [4] is reported as 0.805.

With `CCN1CCN(c2cc(Nc3cc(C)nn3C(=O)C(C)(C)C)nc(N[C@H]3CCN(C(=O)c4ccc(Cl)cc4F)C3)n2)CC1` the half-life [5] was 5.5 h, the clearance [12] was 73.3 mL/min/kg and the Vd [6] was 18.8 L/kg. It also gave an AUC(0-inf) [7] of 401 ng·h/mL, a half-life [8] of 2.2 h and a Cmax [9] of 36.1 ng/mL. The Tmax [10] was 1.4 h, the AUC(0-inf) [11] was 157 ng·h/mL and the bioavailability [13] was 7.8%.

With `CCN(CCCOc1ccc2c(Nc3cc(CC(=O)Nc4cccc(F)c4)[nH]n3)ncnc2c1)CCOP(=O)(O)O` [BARASERTIB] the IC50 (NCI-H82 [1]) was 1 nM, the Activity (NCI-H82 [17]) was “Active” and the IC50 (SK-N-BE(2) [2]) was 1 nM.

Compound `CCN1CCN(c2cc(Nc3cc(C)nn3C(=O)OC(C)(C)C)nc(N[C@H]3CCN(C(=O)c4ccc(Cl)cc4F)C3)n2)CC1` has a half-life [5] of 5 h, a clearance [12] of 38 mL/min/kg and a Vd [6] of 4.9 L/kg. For the same compound, the AUC(0-inf) [7] was 780 ng·h/mL, the half-life [8] was 3.3 h and the Cmax [9] was 690 ng/mL. For the same compound, the Tmax [10] was 0.5 h, the AUC(0-inf) [11] was 1130 ng·h/mL and the bioavailability [13] was 28.9%.

With `CCN1CCN(c2cc(Nc3cc(C)[nH]n3)nc(N[C@H]3CCN(C(=O)c4ccc(Cl)nc4F)C3)n2)CC1` the inhibition [16] was < 50%.

For `CCN1CCN(c2cc(Nc3cc(C)[nH]n3)nc(N[C@H]3CCN(C(=O)c4cc(F)c(F)cc4F)C3)n2)CC1`, the inhibition [16] was < 50%.

In the case of `CCOC(=O)n1nc(Nc2cc(N3CCN(CC)CC3)nc(N[C@H]3CCN(C(=O)c4ccc(Cl)cc4F)C3)n2)cc1C`, the half-life [8] is reported as 2.3 h, the Cmax [9] is reported as 274 ng/mL and the Tmax [10] is reported as 0.4 h. It also gave an AUC(0-inf) [11] of 961 ng·h/mL.

With `CCN1CCN(c2cc(Nc3cc(C)[nH]n3)nc(N[C@H]3CCN(C(=O)c4ccc(C(F)(F)F)cc4F)C3)n2)CC1` the inhibition [16] was < 50%.

With `COc1cc(Nc2ncc3c(n2)-c2ccc(Cl)cc2C(c2c(F)cccc2OC)=NC3)ccc1C(=O)O` [ALISERTIB] the inhibition [18] was “Dose-Dependent Effect”, the inhibition (NCI-H82 [19]) was “Active” and the inhibition [20] was “Dose-Dependent Effect”. For the same compound, the inhibition (SKNBE2) was “Active”, the Activity (NCI-H82 [21]) was “Active” and the Activity (SK-N-BE(2) [22]) was “Active”. The Activity (NCI-H446 [23]) was “Active” and the inhibition in vivo at 100 mg/kg [24] was > 90%.

In the case of `Cc1cc(Nc2cc(N3CC(N(C)C)C3)nc(N[C@H]3CCN(C(=O)c4cccc(Cl)c4F)C3)n2)n[nH]1`, the “fold change (FC)” value [3] is reported as 1.084 and the “fold change (FC)” value [4] is reported as 0.754.
